Consider 1 molecule from ChEMBL document CHEMBL2331340, “Novel antitumor indolizino[6,7-b]indoles with multiple modes of action: DNA cross-linking and topoisomerase I and II inhibition” (J Med Chem, 2013).

The source made the active and inactive calls. The calls are words filed in the database; no cut-off is given here.

The test system of data set [1] is HT-29. The data set can be described thus: Antitumor activity against human HT-29 cells xenografted in nude mouse assessed as tumor growth inhibition at 60 mg/kg, iv tid administered 2 days measured on day 20. Format: functional, organism-based. Also on record: dose 60 mg/kg. On the technique in general: In xenograft studies the graft and the host belong to different species.

For data set [2], the target named is T1, DNA topoisomerase 1 (Homo sapiens) (UniProt P11387).
T1 sequence (whole entry): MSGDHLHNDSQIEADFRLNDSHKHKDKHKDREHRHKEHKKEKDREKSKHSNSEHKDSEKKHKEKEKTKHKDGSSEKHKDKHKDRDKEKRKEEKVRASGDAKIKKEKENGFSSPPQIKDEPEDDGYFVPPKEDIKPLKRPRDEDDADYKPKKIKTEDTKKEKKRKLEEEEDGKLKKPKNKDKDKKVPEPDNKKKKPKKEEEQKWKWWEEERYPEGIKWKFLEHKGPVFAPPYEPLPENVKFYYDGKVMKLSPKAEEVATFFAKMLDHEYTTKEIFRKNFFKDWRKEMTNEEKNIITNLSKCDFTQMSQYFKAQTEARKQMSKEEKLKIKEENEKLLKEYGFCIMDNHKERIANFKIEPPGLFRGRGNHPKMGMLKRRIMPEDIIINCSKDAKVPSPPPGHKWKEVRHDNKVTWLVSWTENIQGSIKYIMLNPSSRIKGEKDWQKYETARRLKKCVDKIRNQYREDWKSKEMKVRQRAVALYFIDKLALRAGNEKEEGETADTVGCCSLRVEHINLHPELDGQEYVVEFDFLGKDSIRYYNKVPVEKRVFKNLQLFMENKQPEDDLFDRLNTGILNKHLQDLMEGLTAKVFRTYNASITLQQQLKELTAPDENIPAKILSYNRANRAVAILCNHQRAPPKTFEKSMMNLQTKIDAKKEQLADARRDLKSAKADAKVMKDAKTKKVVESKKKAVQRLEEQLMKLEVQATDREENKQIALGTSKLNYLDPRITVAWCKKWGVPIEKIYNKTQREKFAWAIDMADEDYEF
In words: Inhibition of DNA topoisomerase 1 (unknown origin)-mediated relaxation of supercoiled pHOT DNA at 25 to 100 uM after 30 to 45 mins by agarose gel electrophoresis. Summed up: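 Supercoiled pHOT DNA (200 ng) and compound in 10 mM Tris-HCl pH 7.9 with 1 mM EDTA at 37 °C. Reaction started with 1 unit topo I, run 30−45 min, stopped with 10% SDS. Products separated on 1% agarose at 50 V for 90 min and stained with ethidium bromide.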

For data set [3], the system named is Mus musculus. The data set can be described thus: Toxicity in nude mouse xenografted with human HT-29 cells assessed as body weight loss at 60 mg/kg, iv tid administered 2 days measured for 20 days. Particulars: in vivo, 480 h. In kind it is organism-based. Also on record: dose 60 mg/kg, route intravenous.
Another data set has as its system A549. The data set can be described thus: Antitumor activity against human A549 cells xenografted in nude mouse assessed as tumor growth inhibition at 60 mg/kg, iv tid administered 2 days measured on day 20 relative to vehicle-treated control. Format: functional. The following applies: read-out: TGI.
Data set [4] deals with Mus musculus. In words: Toxicity in nude mouse xenografted with human A549 cells assessed as body weight loss at 60 mg/kg, iv tid administered 2 days measured for 20 days. Format: organism-based. Also on record: dose 60 mg/kg, route intravenous. Particulars: in vivo, 480 h.
The subject of data set [5] is HT-29. The data set can be described thus: Antitumor activity against human HT-29 cells xenografted in nude mouse assessed as tumor growth inhibition at 60 mg/kg, iv tid administered 2 days measured on day 22. Format: functional, organism-based. Also on record: dose 60 mg/kg.

As for `CCc1c2c(nc3ccc(OC(=O)N4CCC(N5CCCCC5)CC4)cc13)-c1cc3c(c(=O)n1C2)COC(=O)[C@]3(O)CC` [IRINOTECAN], the TGI result with HT-29 [1] was “Active”. In addition, in data set [2], the inhibition entry was “Active”. Moreover, the Activity entry in the data set on Mus musculus [3] and in the data set with Mus musculus [4] was “Toxic” each time. The inhibition in vivo at 60 mg/kg with A549 stood at 50%. In the data set with HT-29 [5], the TGI result is “inactive”.
